Experimental data from ChEMBL document CHEMBL3817780, “Structure-Based Design of 1,4-Dibenzoylpiperazines as β-Catenin/B-Cell Lymphoma 9 Protein-Protein Interaction Inhibitors” (ACS Med Chem Lett, 2016).
Each block holds one molecule with its values, some of them ahead of it. The source made the active and inactive calls. No cut-off for these calls is given here.

Tests used:
Homo sapiens = species: Homo sapiens; assay: Selectivity ratio of Ki for wild type beta-catenin (unknown origin)/ N-terminally biotinylated human BCL9 (350 to 375 residues) interaction to Ki for wild type beta-catenin (unknown origin)/N-terminally biotinylated human E-cadherin (824 to 887 residues) interaction
[1] = biological target: T1, beta-catenin-B-cell lymphoma 9 protein complex (Homo sapiens, UniProt P35222); assay: Competitive inhibition of wild type beta-catenin (unknown origin) expressed in Escherichia coli BL21 DE3 interaction with N-terminally biotinylated human BCL9 (350 to 375 residues) by alpha screen assay
T1 sequence (P35222 whole entry): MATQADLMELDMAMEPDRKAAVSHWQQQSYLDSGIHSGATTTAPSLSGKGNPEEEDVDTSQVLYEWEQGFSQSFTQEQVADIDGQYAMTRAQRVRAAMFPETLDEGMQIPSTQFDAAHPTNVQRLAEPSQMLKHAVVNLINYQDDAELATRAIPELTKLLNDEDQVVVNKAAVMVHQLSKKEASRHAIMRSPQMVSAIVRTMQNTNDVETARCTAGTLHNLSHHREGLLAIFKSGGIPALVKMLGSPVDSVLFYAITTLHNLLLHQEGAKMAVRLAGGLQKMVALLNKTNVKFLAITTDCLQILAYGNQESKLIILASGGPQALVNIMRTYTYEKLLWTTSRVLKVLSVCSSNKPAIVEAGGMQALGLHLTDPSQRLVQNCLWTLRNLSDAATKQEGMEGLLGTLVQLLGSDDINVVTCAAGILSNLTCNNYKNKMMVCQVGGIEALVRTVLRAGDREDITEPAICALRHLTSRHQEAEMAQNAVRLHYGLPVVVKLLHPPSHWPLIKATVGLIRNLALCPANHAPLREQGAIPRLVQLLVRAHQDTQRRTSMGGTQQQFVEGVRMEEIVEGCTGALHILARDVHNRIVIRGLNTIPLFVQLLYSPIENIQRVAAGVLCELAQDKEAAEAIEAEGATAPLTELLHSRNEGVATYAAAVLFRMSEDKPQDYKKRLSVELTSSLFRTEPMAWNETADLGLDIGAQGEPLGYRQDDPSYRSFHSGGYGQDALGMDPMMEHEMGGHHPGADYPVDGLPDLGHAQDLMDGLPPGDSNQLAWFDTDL
T1 sequence (O00512 whole entry): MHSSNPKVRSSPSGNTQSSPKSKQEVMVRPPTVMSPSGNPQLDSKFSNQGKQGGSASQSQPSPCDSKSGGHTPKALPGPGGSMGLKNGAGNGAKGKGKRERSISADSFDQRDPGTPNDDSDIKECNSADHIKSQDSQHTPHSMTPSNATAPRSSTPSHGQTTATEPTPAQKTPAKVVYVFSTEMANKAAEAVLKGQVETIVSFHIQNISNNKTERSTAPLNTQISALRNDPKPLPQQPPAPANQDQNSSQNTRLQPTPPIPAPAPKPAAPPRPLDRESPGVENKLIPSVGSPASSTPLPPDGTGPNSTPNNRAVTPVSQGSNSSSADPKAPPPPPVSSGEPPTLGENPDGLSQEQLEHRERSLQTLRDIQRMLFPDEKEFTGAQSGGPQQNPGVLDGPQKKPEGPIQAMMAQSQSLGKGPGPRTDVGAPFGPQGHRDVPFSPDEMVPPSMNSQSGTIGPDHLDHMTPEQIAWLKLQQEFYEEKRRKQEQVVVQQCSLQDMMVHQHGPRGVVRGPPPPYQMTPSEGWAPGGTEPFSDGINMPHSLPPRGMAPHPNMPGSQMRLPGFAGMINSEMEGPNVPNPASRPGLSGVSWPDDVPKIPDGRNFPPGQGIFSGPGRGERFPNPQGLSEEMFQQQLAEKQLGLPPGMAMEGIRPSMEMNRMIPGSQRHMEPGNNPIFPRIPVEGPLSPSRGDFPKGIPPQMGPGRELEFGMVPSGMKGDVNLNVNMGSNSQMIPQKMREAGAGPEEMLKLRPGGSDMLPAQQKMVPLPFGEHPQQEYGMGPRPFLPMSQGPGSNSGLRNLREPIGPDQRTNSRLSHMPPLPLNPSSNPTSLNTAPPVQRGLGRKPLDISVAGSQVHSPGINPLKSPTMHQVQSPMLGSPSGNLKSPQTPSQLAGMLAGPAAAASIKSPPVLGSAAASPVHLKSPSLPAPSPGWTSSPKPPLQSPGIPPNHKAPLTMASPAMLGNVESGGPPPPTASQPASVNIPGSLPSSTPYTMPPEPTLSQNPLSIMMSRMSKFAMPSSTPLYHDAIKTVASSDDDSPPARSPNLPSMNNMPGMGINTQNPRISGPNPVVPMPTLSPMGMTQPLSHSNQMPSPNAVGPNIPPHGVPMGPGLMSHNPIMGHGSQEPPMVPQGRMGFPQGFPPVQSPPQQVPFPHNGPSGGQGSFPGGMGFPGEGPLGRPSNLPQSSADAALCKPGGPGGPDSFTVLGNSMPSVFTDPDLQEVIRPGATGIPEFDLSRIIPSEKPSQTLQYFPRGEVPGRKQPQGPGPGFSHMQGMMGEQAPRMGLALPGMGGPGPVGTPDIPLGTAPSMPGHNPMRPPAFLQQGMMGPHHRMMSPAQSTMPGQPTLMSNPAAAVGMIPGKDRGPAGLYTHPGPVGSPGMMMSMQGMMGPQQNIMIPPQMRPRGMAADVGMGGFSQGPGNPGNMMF
Method in brief: (§1)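 Competitive AlphaScreen binding assays run in parallel against wild-type β-catenin, one with the BCL9 partner and one with the E-cadherin partner; data given as mean ± standard deviation, n = 3.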

[2] = Competitive inhibition of N-terminally fluorescein-labeled human BCL9 (350 to 375 residues) interaction with beta-catenin E155A mutant (138 to 686 residues) (unknown origin) expressed in Escherichia coli BL21 DE3 after 3 hrs by fluorescence polarization assay
[3] = biological target: Cadherin-1/Transcription factor 7-like 2 (Homo sapiens, UniProt P12830+Q9NQB0); assay: Competitive inhibition of wild type beta-catenin (unknown origin) expressed in Escherichia coli BL21 DE3 interaction with N-terminally biotinylated human E-cadherin (824 to 887 residues) by alpha screen assay; method in brief: as §1
[4] = biological target: T2, Catenin beta-1 (Homo sapiens) (UniProt P35222); assay: Inhibition of beta-catenin (unknown origin) expressed in HEK293 cells up to 100 uM after 24 hrs by fopflash dual luciferase reporter gene assay; type: cell-based
T2 sequence (whole entry): T1 sequence (P35222 whole entry)
Method in brief: (§2)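 HEK293 cells transfected with pcDNA3.1−β-catenin; TOPFlash reporter carries wild-type Tcf binding sites and FOPFlash carries mutant Tcf sites; luciferase activity read across a dose series; mean ± standard deviation, n = 2.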

[5] = biological target: T2, Catenin beta-1 (Homo sapiens); assay: Inhibition of beta-catenin (unknown origin) expressed in HEK293 cells after 24 hrs by topflash dual luciferase reporter gene assay; type: cell-based; method in brief: as §2
A549 [6] = assay: Selectivity ratio of IC50 for human A549 cells to IC50 for human HCT116 cells; type: functional
[7] = Competitive inhibition of N-terminally fluorescein-labeled human BCL9 (350 to 375 residues) interaction with beta-catenin D145A mutant (138 to 686 residues) (unknown origin) expressed in Escherichia coli BL21 DE3 after 3 hrs by fluorescence polarization assay
[8] = Competitive inhibition of N-terminally fluorescein-labeled human BCL9 (350 to 375 residues) interaction with beta-catenin D145A/E155A double mutant (138 to 686 residues) (unknown origin) expressed in Escherichia coli BL21 DE3 after 3 hrs by fluorescence polarization assay
A549 [9] = assay: Cytotoxicity against Wnt-signaling latent human A549 cells assessed as reduction in cell viability after 72 hrs by MTS assay; type: functional, cell-based; conditions: A549, 72 h
[10] = Selectivity ratio of IC50 for human HEK293 cells to IC50 for human HCT116 cells; type: ADME, cell-based; conditions: HEK293 cells versus HCT116 cells, read-out: Ratio IC50
[11] = Cytotoxicity against Wnt-activated human HCT116 cells assessed as reduction in cell viability after 72 hrs by MTS assay; type: functional, cell-based; conditions: HCT-116, 72 h
SW480 = assay: Cytotoxicity against Wnt-activated human SW480 cells assessed as reduction in cell viability after 72 hrs by MTS assay; type: functional, cell-based; conditions: SW480, 72 h
A549 [12] = assay: Selectivity ratio of IC50 for human A549 cells to IC50 for human SW480 cells; type: functional
[13] = Selectivity ratio of IC50 for HEK293 cells to IC50 for human SW480 cells; type: ADME, cell-based; conditions: HEK293 cells versus SW480 cells, read-out: Ratio IC50
HEK293 = assay: Cytotoxicity against HEK293 cells assessed as reduction in cell viability after 72 hrs by MTS assay; type: cell-based; conditions: Homo sapiens, HEK293, 72 h

Cadherin-1/Transcription factor 7-like 2, sequence (Q9NQB0 whole entry, the tested form may be a part): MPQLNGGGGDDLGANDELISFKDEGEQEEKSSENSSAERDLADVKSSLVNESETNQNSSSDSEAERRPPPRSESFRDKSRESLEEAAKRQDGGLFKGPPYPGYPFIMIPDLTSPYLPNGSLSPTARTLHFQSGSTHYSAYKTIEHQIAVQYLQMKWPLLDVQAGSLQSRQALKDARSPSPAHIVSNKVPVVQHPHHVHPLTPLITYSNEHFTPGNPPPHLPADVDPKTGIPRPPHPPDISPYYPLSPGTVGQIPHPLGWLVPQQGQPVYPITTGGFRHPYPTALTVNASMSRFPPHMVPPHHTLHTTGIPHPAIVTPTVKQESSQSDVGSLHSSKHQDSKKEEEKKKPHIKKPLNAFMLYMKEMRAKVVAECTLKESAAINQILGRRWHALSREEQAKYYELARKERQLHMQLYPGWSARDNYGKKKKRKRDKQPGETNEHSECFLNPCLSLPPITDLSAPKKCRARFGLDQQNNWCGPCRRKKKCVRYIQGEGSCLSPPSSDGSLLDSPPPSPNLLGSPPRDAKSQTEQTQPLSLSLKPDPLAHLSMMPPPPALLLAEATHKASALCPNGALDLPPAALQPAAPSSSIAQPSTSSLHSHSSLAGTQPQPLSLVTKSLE
Cadherin-1/Transcription factor 7-like 2, sequence (P12830 whole entry, the tested form may be a part): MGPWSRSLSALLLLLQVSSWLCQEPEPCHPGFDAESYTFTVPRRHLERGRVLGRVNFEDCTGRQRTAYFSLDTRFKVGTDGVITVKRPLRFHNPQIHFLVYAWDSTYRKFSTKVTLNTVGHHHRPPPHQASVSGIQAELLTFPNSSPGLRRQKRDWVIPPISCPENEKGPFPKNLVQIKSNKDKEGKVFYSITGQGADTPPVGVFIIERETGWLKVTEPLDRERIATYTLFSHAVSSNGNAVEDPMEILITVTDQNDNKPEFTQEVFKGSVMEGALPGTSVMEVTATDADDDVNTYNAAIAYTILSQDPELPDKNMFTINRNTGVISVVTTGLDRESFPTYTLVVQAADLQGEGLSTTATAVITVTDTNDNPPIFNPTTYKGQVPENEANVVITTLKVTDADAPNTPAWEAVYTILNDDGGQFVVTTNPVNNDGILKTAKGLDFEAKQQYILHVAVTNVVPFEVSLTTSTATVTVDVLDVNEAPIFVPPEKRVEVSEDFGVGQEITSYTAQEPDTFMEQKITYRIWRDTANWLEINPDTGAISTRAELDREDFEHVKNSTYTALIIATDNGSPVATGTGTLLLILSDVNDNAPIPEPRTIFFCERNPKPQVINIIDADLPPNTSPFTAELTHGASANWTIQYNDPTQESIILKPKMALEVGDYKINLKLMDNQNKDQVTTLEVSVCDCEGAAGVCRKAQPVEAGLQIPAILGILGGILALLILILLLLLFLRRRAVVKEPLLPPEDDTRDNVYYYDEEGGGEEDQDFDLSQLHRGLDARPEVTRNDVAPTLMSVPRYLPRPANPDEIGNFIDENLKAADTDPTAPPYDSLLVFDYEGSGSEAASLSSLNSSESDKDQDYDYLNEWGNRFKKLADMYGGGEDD

SMILES: O=C(Nc1ccc(OC2CCNC2)c(-c2ccc(F)cc2)c1)c1ccc(O[C@H]2CCNC2)c(-c2ccc(F)c(F)c2)c1 (stereo partly specified)
Ratio Ki (Homo sapiens): 125
Ki [1]: 2.1 µM

Ki [1]: 70 µM
SMILES: CC1(C)CCC(c2cc(C(=O)N3CCN(C(=O)c4cc(F)cc(N5CCNCC5)c4)CC3)ccc2O[C@H]2CCNC2)CC1

IC50 [3]: 550 µM
Ki [3]: 510 µM
inhibition [4]: inactive
inhibition [5]: Dose-dependent effect
IC50 [1]: 5.6 µM
SMILES: Cl.Cl.O=C(c1cc(F)cc(N2CCNCC2)c1)N1CCN(C(=O)c2ccc(O[C@H]3CCNC3)c(C3CCCCC3)c2)CC1
Ki [2]: 39 µM
Ratio IC50 (A549 [6]): >10
Ki [7]: 29 µM
Ki [8]: 53 µM
IC50 (A549 [9]): 300 µM
selectivity ratio [10]: 3
IC50 [11]: 26 µM
IC50 (SW480): 22 µM
Ratio IC50 (A549 [12]): >10
selectivity ratio [13]: 3
IC50 (HEK293): 130 µM

SMILES: O=C(c1cc(F)cc(N2CCNCC2)c1)N1CCN(C(=O)c2ccc(O[C@H]3CCNC3)c(-c3ccc(F)cc3)c2)CC1
IC50 (SW480): 86 µM

inhibition [5]: Dose-dependent effect
Ki [1]: 16 µM
SMILES: Cl.Cl.O=C(c1cc(F)cc(N2CCNCC2)c1)N1CCN(C(=O)c2ccc(O[C@H]3CCNC3)c(C3CCC(C(F)(F)F)CC3)c2)CC1 (stereo partly specified)
Ratio IC50 (A549 [6]): >10
IC50 (A549 [9]): > 400 µM
selectivity ratio [10]: 3
IC50 [11]: 39 µM
IC50 (SW480): 44 µM
Ratio IC50 (A549 [12]): >10
selectivity ratio [13]: 3
IC50 (HEK293): 130 µM

Ki [1]: 170 µM
SMILES: CCC1CCC(c2cc(C(=O)N3CCN(C(=O)c4cc(F)cc(N5CCNCC5)c4)CC3)ccc2O[C@H]2CCNC2)CC1 (stereo partly specified)

Ki [1]: 20 µM
SMILES: O=C(c1cc(F)cc(C2CCNCC2)c1)N1CCN(C(=O)c2ccc(O[C@H]3CCNC3)c(-c3ccc(F)cc3)c2)CC1

Ki [1]: > 500 µM
SMILES: NCCc1cc(F)cc(C(=O)N2CCN(C(=O)c3cnc(O[C@H]4CCNC4)c(-c4ccc(F)cc4)c3)CC2)c1

Ki [1]: 53 µM
SMILES: O=C(c1cc(F)cc(N2CCNCC2)c1)N1CCN(C(=O)c2ccc(O[C@H]3CCNC3)c(C3CCCC3)c2)CC1

SMILES: CC(C)c1cc2c(c(O)c1O)[C@@]1(C(=O)O)CCCC(C)(C)[C@@H]1CC2 [CARNOSIC ACID]
Ki [1]: 5.3 µM

Ki [1]: 45 µM
SMILES: O=C(c1cc(F)cc(N2CCNCC2)c1)N1CCN(C(=O)c2ccc(O[C@H]3CCNC3)c(C3CCC(F)(F)CC3)c2)CC1
